Source: ChEMBL document CHEMBL2157916, “Design and synthesis of potent hydroxyethylamine (HEA) BACE-1 inhibitors carrying prime side 4,5,6,7-tetrahydrobenzazole and 4,5,6,7-tetrahydropyridinoazole templates” (Bioorg Med Chem Lett, 2012)

What was measured:
[1] = Apparent permeability across human Caco2 cells; assay type: ADME, cell-based; conditions: Caco-2
[2] = Intrinsic clearance in human liver microsomes; assay type: ADME, Microsome; conditions: read-out: CLH
[3] = Drug uptake in C57/B1 mouse brain at 20 umol/kg, iv at 0.5 hrs; assay type: ADME, organism-based; conditions: read-out: Drug uptake
Summary of the method: (§1)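 Male C57/B1 mice dosed iv at 20 μmol/kg. Brain and plasma exposure measured 0.5 h after dose, with brain levels followed up to 6 h after dose.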

[4] = Plasma concentration in C57/B1 mouse at 20 umol/kg, iv at 0.5 hrs; assay type: ADME, organism-based; summary of the method: as §1
[5] = Drug uptake in C57/B1 mouse brain at 20 umol/kg, iv up to 6 hrs; assay type: ADME, organism-based; conditions: read-out: Drug uptake; summary of the method: as §1
[6] = Plasma concentration in C57/B1 mouse at […], sc administered for 24 hrs; assay type: ADME, organism-based
[7] = Ratio of drug uptake in brain to plasma in C57/B1 mouse at […], sc administered for 24 hrs; assay type: ADME, organism-based; conditions: read-out: BPR

Work on CC(=O)N[C@@H](Cc1ccccc1)[C@H](O)CN[C@H]1CC(C)(C)Oc2ccc(CC(C)(C)C)cc21 yielded a Papp [1] of 21 ×10⁻⁶ cm/s and a microsomal CLint [2] of 200 µL/min/mg.
CC(=O)N[C@@H](Cc1ccccc1)[C@H](O)CNC1CC(C)(C)Cc2[nH]c(CC(C)(C)C)nc21 (mixture of isomers) showed a microsomal CLint [2] of 15 µL/min/mg.
CC(=O)N[C@@H](Cc1ccccc1)[C@H](O)CN[C@H]1CC(C)(C)Cc2nn(CC(C)C)cc21 gave a Papp [1] of 1.6 ×10⁻⁶ cm/s and a microsomal CLint [2] of 16 µL/min/mg.
CC(=O)N[C@@H](Cc1ccccc1)[C@H](O)CN[C@H]1CC(C)(C)Cn2nc(CC(C)(C)C)cc21 gave a Papp [1] of 5 ×10⁻⁶ cm/s and a microsomal CLint [2] of 70 µL/min/mg.
Compound CC(=O)N[C@@H](Cc1ccccc1)[C@H](O)CNC1CC(C)(C)Oc2sc(CC(C)(C)C)cc21 (mixture of isomers) has a Papp [1] of 5.6 ×10⁻⁶ cm/s and a microsomal CLint [2] of 82 µL/min/mg.
Work on CC(=O)N[C@@H](Cc1ccccc1)[C@H](O)CNC1CC(C)(C)Cc2nn(CC(C)(C)C)cc21 (mixture of isomers) yielded a Papp [1] of 1.5 ×10⁻⁶ cm/s, a concentration at 0.5 h [3] of 200 nM and a concentration at 0.5 h [4] of 4750 nM. For the same compound, the concentration at 6 h [5] was 68 nM, the concentration at 24 h [6] was 450 nM and the Kp at 24 h [7] was 0.69. For the same compound, the microsomal CLint [2] was 25 µL/min/mg.
